pKd, pKi: −log10 of the molar value. Active and inactive are the calls of the source. The calls are words filed in the database; no cut-off is given here.
Legend:
[1] = Kinetic solubility in pH 7.4 HEPES-BSA buffer at 5 uM incubated for 24 hrs at 20 degC by HPLC method; format: physicochemical; conditions: read-out: Kinetic_solubility
Method in brief: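 Compound added from 10 mM DMSO stock to 5 μM in pH 7.4 HEPES-BSA buffer (1 g/L BSA), shaken 24 h at 20 °C. After centrifugation, supernatant concentration measured by HPLC against 5 and 10 μM standards.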

[2] = Stability in presence of GSH assessed as Michael acceptor reactivity by measuring GSH adduct formation after 2 hrs at 37 degC by LC-MS/MS method; format: physicochemical
Method in brief: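 Compound 200 μM with 500 μM reduced GSH in methanol/50 mM carbonate buffer pH 8. Aliquots taken at 1 min and 2 h, diluted 1/40, and analysed by LC-MS/MS for GSH-conjugate formation.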

[3] = Chemical stability in pH 7.4 PBS buffer assessed as parent compound remaining at 10 uM incubated for 24 hrs by RP-HPLC method; format: physicochemical; conditions: read-out: Stability
Method in brief: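 Compound diluted from DMSO stock to 10 μM final (1% DMSO) in PBS pH 7.4, or in PBS with 10% w/w (2-hydroxypropyl)-β-cyclodextrin. Sampled at t0, 2, 4, 6 and 24 h and injected directly onto RP-HPLC. Percent remaining relative to t0 from peak area.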

Mus musculus [4] = assay: Toxicity in Balb/c mouse model of hypereosinophilia assessed as induction of spleen lesions at 350 umol/kg, ip dosed daily 2 hrs before allergen challenge for […] and measured 24 hrs after last dose by Gomori's trichrome staining based histological analysis; format: organism-based; conditions: in vivo
Mus musculus [5] = assay: Toxicity in Balb/c mouse model of hypereosinophilia assessed as prostration at 350 umol/kg, ip dosed daily 2 hrs before allergen challenge for 10 days and measured 24 hrs after last dose; format: organism-based; conditions: in vivo
Method in brief: (§1)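 Mice given 10 daily administrations at 350 μmol/kg. Monitored for weight loss and for signs of toxicity, including prostration and bristly hair.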

Mus musculus [6] = assay: Anti-inflammatory activity in Balb/c mouse model of hypereosinophilia assessed as inhibition of eosinophil infiltration at 350 umol/kg, ip dosed 2 hrs before allergen challenge; format: functional
Method in brief: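 Balb/c mice sensitized with OVA/alum i.p. and challenged intranasally with OVA on 3 consecutive days. Compounds given i.p. 2 h before each challenge: neutraligands 350 μmol/kg in PBS/CMC 1%, AMD3100 12.6 μmol/kg, dexamethasone 2.5 μmol/kg. BAL 24 h after the last challenge; absolute eosinophil counts; mean ± SEM, n=6/group.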

Mus musculus [7] = assay: Inhibition of eosinophil infiltration in Balb/c mouse model of 8 day model of allergic eosinophilic airway inflammation at 300 nmol/kg dosed intranasally 2 hrs before ovalbumin challenge by hemocytometry; format: functional; conditions: inhaled or nasal
Method in brief: (§2)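 OVA/alum-sensitized Balb/c mice challenged intranasally with OVA on days 5–7. Compounds at 300 nmol/kg in 10% PBS/Cdx given intranasally 2 h before each challenge. BAL 24 h after the last challenge; eosinophils, neutrophils and lymphocytes counted by hemocytometer and differential cytospin; n=6/group.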

Mus musculus [8] = assay: Toxicity in Balb/c mouse model of hypereosinophilia assessed as reduction in spleen weight at 350 umol/kg, ip dosed daily 2 hrs before allergen challenge for 3 days and measured 24 hrs after last dose; format: organism-based; set-up: scale not given: the % may be the effect or the level left; conditions: in vivo
Method in brief: (§3)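 Same OVA model with i.p. dosing 2 h before each of the three challenges: neutraligands 350 μmol/kg in PBS/CMC 1%, AMD3100 12.6 μmol/kg, dexamethasone 2.5 μmol/kg. Body and spleen weight loss recorded 24 h after three daily administrations; n=6/group.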

Mus musculus [9] = assay: Inhibition of lymphocytes infiltration in Balb/c mouse model of 8 day model of allergic eosinophilic airway inflammation at 300 nmol/kg dosed intranasally 2 hrs before ovalbumin challenge by hemocytometry; format: functional, organism-based; method in brief: as §2
Mus musculus [10] = assay: Inhibition of eosinophil infiltration in Balb/c mouse model of 8 day model of allergic eosinophilic airway inflammation dosed intranasally 2 hrs before ovalbumin challenge by hemocytometry; format: functional, organism-based
Method in brief: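 Same intranasal OVA model with dose-response treatment in PBS/Cdx 10% given 2 h before each challenge. Percent inhibition of BAL eosinophil recruitment; mean ± SEM, n=6/group.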

Mus musculus [11] = assay: Toxicity in Balb/c mouse model of hypereosinophilia assessed as toxic signs at 350 umol/kg, ip dosed daily 2 hrs before allergen challenge for 10 days and measured 24 hrs after last dose; format: organism-based; conditions: in vivo; method in brief: as §1
Mus musculus [12] = assay: Toxicity in Balb/c mouse model of hypereosinophilia assessed as reduction in spleen weight at 12.6 umol/kg, ip dosed daily 2 hrs before allergen challenge for 3 days and measured 24 hrs after last dose; format: organism-based; conditions: in vivo; method in brief: as §3
[13] = molecular target: T1, C-C motif chemokine 22 (Homo sapiens) (UniProt O00626); assay: Binding affinity to CCL22 (unknown origin) assessed as inhibition of CCL22-induced increase in intracellular calcium level in EGFP-tagged CCR4 expressing HEK cells at 10 uM
T1 sequence (whole entry): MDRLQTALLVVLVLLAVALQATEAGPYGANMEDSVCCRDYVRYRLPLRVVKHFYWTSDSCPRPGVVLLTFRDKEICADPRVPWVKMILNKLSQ

[14] = molecular target: T2, Stromal cell-derived factor 1 (Homo sapiens, UniProt P48061); assay: Binding affinity to Texas Red-labelled CXCL12 (unknown origin) assessed as inhibition of CXCL12-Texas Red binding to EGFP-labeled human CXCR4 expressed in HEK293 cell membranes pre-incubated for 1 hr by FRET-based binding assay
Method in brief: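 HEK-293 cells stably expressing human EGFP-CXCR4, 10⁶ cells/ml in HEPES buffer pH 7.4 with 0.1% BSA, 21 °C. CXCL12-Texas Red (100 nM) was preincubated 1 h at room temperature with compound or DMSO, then added at t=150 s. FRET read as loss of EGFP emission at 510 nm (excitation 470 nm) up to equilibrium. Ki from dose-response curves.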

[15] = molecular target: C-C motif chemokine 2 (Homo sapiens) (UniProt P13500); assay: Binding affinity to CCL2 (unknown origin) assessed as inhibition of CCL2-induced increase in intracellular calcium level in EGFP-tagged CCR2 expressing HEK cells at 10 uM
Mus musculus [16] = assay: Toxicity in Balb/c mouse model of hypereosinophilia assessed as induction of heart lesions at 350 umol/kg, ip dosed daily 2 hrs before allergen challenge for […] and measured 24 hrs after last dose by Gomori's trichrome staining based histological analysis; format: organism-based; conditions: in vivo
Mus musculus [17] = assay: Anti-asthma activity in Balb/c mouse model of mouse model of hypereosinophilia assessed as inhibition of eosinophil recruitment at 1400 umol/kg, po dosed intranasally 2 hrs before ovalbumin challenge by hemocytometry; format: functional; conditions: in the assay text read “po dosed” for “po dosed intranasally”
Method in brief: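 OVA-sensitized 9-week-old male Balb/c mice (50 μg OVA on 2 mg alum i.p., days 0–2; intranasal OVA 10 μg, days 5–7). Compound at 1400 μmol/kg in PBS/MC 0.5%/Tween 80 0.05% given by gavage 2 h before each challenge. BAL 24 h after the last challenge; eosinophils counted by hemocytometer and Diff-Quick cytospin (≥400 cells); n=6/group.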

[18] = molecular target: T2, Stromal cell-derived factor 1; assay: Binding affinity to CXCL12 (unknown origin) assessed as changes in tryptophan fluorescence intensity
Method in brief: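 Intrinsic Trp fluorescence of CXCL12 (2 μM in Hepes buffer), excitation 285 nm, emission 340 nm, titrated with increasing compound. Kd obtained by fitting a 1:1 binding quadratic model with chemokine fixed at 2 μM. Mean ± SD of three independent experiments.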

T2 sequence (P48061 whole entry): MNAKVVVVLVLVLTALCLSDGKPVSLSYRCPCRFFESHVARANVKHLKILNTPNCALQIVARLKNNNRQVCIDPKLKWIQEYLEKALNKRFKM
C-C motif chemokine 2 (Homo sapiens), sequence (P13500 24-99 limits assumed): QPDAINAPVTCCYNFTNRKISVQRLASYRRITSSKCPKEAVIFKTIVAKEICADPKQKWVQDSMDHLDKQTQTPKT

solubility kinetic at 24 h, 5 µM [1]: > 5 µM
Stability [2]: Stable
remaining at 24 h, 10 µM [3]: 100%
IC50 (Mus musculus [10]): 310 nmol/kg
inhibition [13]: inactive
pKi [14]: 6.57
inhibition [15]: inactive
pKd [18]: 6.11
SMILES: COc1cc(-c2cc(-c3ccc(Cl)cc3)nc(=O)[nH]2)ccc1O
Activity (Mus musculus [4]): Non-Toxic
Activity (Mus musculus [5]): Non-Toxic
inhibition in vivo at 350 µmol/kg (Mus musculus [6]): 55%
inhibition in vivo at 0.3 µmol/kg (Mus musculus [7]): 48%
Activity (Mus musculus [8]): 0%
inhibition (Mus musculus [9]): inactive
Activity (Mus musculus [11]): Non-Toxic
Activity (Mus musculus [12]): Non-Toxic
Activity (Mus musculus [16]): Non-Toxic
inhibition in vivo at 1400 µmol/kg (Mus musculus [17]): 62%
